Active and inactive are the calls of the source. No cut-off for these calls is given here.
Key:
[1] = tested on: NCI-H1703; test: Antiproliferative activity against human NCI-H1703 cells expressing FASN assessed as cell viability at 1 uM after 72 hrs in presence of exogenous lipid concentrate by MTS assay; type: functional, cell-based
In short: (§1)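 Cells were treated as in the MTS viability assay. After 6 h, chemically defined lipid concentrate was added to 2% v/v final. Incubation continued for a further 72 h, then viability was read by MTS at 490 nm. Cells were treated at 2 µM (PC-9) or 1 µM (H1703). Mean ± SD, n = 3, compared with compound alone.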

[2] = target: Fatty acid synthase (Homo sapiens) (UniProt P49327); test: Inhibition of FASN in human NCI-H1703 cells expressing FASN assessed as disruption of AKT/FASN positive feedback loop by measuring decrease in AKT expression at 1 uM after 48 hrs by Western immunoblot based densitometric assay relative to control; type: cell-based
Sequence of Fatty acid synthase (Homo sapiens) (P49327 whole entry, looked up): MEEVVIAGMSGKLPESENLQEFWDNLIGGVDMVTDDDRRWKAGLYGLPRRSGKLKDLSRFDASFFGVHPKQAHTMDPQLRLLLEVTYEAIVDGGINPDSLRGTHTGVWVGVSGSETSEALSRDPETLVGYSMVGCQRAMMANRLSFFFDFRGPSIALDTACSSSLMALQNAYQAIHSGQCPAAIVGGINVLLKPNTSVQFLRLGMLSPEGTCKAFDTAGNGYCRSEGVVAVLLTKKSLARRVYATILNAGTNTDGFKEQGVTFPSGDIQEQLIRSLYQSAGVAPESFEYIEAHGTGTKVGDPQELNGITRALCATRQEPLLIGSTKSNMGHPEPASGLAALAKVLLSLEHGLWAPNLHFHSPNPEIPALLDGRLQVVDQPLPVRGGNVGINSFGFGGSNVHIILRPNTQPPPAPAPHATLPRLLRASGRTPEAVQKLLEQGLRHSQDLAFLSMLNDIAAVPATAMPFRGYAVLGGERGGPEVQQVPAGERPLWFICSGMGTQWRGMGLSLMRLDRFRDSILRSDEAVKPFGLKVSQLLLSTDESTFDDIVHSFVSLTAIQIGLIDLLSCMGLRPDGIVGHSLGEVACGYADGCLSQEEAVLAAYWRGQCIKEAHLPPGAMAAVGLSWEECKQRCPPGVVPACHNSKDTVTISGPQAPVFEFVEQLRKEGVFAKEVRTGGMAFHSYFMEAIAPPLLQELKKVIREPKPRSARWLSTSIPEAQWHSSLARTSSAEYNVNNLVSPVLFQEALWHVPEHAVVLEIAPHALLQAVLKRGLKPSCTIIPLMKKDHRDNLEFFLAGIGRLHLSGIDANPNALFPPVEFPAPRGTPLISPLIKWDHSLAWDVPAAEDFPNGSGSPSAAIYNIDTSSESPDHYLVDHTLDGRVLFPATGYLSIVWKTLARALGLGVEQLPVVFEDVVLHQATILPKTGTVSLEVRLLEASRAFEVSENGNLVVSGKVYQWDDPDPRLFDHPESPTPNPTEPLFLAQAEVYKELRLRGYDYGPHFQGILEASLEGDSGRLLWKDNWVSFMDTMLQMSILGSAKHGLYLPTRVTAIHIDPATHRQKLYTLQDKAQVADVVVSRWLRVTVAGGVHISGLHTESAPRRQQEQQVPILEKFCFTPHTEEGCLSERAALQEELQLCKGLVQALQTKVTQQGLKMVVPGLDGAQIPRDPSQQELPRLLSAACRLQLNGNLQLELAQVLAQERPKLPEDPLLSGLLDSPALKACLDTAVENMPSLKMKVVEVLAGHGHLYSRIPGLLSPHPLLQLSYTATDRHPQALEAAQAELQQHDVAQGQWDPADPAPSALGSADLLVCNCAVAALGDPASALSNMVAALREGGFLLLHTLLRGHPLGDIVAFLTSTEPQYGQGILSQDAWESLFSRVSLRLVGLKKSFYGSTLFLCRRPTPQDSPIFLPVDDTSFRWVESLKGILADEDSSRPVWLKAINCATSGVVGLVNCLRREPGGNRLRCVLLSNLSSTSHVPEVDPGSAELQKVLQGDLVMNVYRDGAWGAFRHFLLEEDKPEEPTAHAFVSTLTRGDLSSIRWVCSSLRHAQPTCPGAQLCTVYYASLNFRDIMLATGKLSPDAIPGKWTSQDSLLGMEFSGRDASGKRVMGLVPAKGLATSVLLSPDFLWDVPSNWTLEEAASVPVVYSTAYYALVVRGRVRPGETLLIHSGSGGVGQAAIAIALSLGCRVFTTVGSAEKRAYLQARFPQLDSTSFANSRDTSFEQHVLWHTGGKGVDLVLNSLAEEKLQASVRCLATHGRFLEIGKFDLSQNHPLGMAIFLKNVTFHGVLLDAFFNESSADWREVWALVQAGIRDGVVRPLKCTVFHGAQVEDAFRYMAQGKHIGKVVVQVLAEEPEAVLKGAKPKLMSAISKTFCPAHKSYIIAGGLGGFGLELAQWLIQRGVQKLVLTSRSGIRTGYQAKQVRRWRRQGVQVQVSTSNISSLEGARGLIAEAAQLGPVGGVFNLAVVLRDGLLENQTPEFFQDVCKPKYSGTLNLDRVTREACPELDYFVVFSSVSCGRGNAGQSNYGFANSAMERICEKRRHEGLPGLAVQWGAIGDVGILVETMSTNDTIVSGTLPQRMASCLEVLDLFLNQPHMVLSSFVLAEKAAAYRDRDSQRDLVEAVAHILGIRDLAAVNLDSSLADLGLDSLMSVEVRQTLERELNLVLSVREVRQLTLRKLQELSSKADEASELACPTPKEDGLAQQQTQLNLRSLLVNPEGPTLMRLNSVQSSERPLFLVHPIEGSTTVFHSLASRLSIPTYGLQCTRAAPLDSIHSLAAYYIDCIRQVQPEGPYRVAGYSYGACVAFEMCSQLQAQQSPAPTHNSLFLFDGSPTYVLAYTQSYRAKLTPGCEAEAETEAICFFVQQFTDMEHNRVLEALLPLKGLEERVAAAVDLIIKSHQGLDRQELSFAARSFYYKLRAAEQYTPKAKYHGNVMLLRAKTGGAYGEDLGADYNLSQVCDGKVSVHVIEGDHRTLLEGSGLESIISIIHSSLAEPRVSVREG
In short: (§2)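 PC-9 or H1703 cells were seeded at 8 × 10^5 per 100 mm dish and treated for 48 h at 1 or 5 µM (or 5, 50 and 100 µM). RIPA lysates were BCA-quantified and run on 8% SDS-PAGE, then transferred to PVDF. Blots were probed for FASN, AKT, phospho-AKT S473 and GAPDH and detected by ECL. Bands were quantified by densitometry and normalised to vehicle control.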

[3] = Cytotoxicity against human SAE cells lacking FASN expression assessed as reduction in cell viability after 72 hrs by MTS assay; type: cell-based
In short: (§3)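 ATCC-sourced cells. H1299, H1650, H1703 and PC-9 were grown in RPMI 1640 with 10% FBS. A549 was grown in high-glucose DMEM with 10% FBS and 1 mM pyruvate. SAEC was grown in BEGM. Cells were seeded at 3 × 10^3 per well (H1650 3.5 × 10^3) and left to attach overnight. Serial dilutions from DMSO stocks were added, 0.1% DMSO final, for 72 h at 37 °C, 5% CO2. Medium was replaced, MTS added, and A490 read after 2 h. IC50 was taken from % viability versus log concentration, 3 experiments.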

[4] = tested on: NCI-H1703; test: Induction of apoptosis in human NCI-H1703 cells expressing FASN assessed as increase in late apoptotic cells at 5 uM after 72 hrs by Annexin-V FITC/PI staining-based flow cytometry; type: functional, cell-based
[5] = tested on: NCI-H1650; test: Antiproliferative activity against human NCI-H1650 cells expressing FASN assessed as reduction in cell viability after 72 hrs by MTS assay; type: functional, cell-based; settings: NCI-H1650, 72 h; in short: as §3
[6] = Ratio of compound kinetic solubility to [1,1'-Biphenyl]-4,4'-diyl bis(3,4,5-trihydroxybenzoate)] kinetic solubility in universal buffer at pH 7.4 measured at 25 degC after 24 hrs by UV/Visible spectroscopic analysis; type: physicochemical; settings: pH 7.4, 24 h
[7] = target: Fatty acid synthase (Homo sapiens) (UniProt P49327); test: Inhibition of FASN in human PC9 cells harboring FASN expression and EGFR delE746-A750 mutant assessed as disruption of AKT/FASN positive feedback loop by measuring decrease in ratio of phosphoAKT/AKT expression at 2 uM after 48 hrs by Western immunoblot based densitometric assay relative to control; type: cell-based
In short: (§4)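 PC-9 (2 µM) or H1703 (1 µM) cells were treated with compound, with or without lipid concentrate (1% v/v per figure legend), for 48 h. Cells were lysed in RIPA buffer and lysates run on SDS-PAGE western blots for FASN, AKT, phospho-AKT S473 and GAPDH. Bands were quantified by densitometry and normalised to untreated control.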

[8] = tested on: PC-9; test: Antiproliferative activity against human PC9 cells harboring FASN expression and EGFR delE746-A750 mutant assessed as cell viability at 2 uM after 72 hrs in presence of exogenous lipid concentrate by MTS assay; type: functional, cell-based; in short: as §1
[9] = target: Fatty acid synthase (Homo sapiens) (UniProt P49327); test: Inhibition of FASN in human NCI-H1703 cells expressing FASN assessed as disruption of AKT/FASN positive feedback loop by measuring decrease in FASN expression at 1 uM after 48 hrs in presence of exogenous lipid concentrate by Western immunoblot based densitometric assay relative to control; type: cell-based; in short: as §4
[10] = target: Fatty acid synthase (Homo sapiens) (UniProt P49327); test: Inhibition of FASN in human NCI-H1703 cells expressing FASN assessed as disruption of AKT/FASN positive feedback loop by measuring decrease in AKT expression at 5 uM after 48 hrs by Western immunoblot based densitometric assay relative to control; type: cell-based; in short: as §2
[11] = target: Fatty acid synthase (Homo sapiens) (UniProt P49327); test: Inhibition of FASN in human NCI-H1703 cells expressing FASN assessed as disruption of AKT/FASN positive feedback loop by measuring decrease in phosphorylated AKT expression at 5 uM after 48 hrs by Western immunoblot based densitometric assay relative to control; type: cell-based; in short: as §2
[12] = Selectivity index, ratio of IC50 for human SAE cells lacking FASN expression to IC50 for human NCI-H1650 cells expressing FASN
In short: (§5)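 Index is the SAEC IC50 divided by the IC50 in the FASN-expressing NSCLC line. IC50s came from MTS viability after 72 h exposure at 37 °C, 5% CO2, DMSO 0.1% v/v. Absorbance was read at 490 nm after 2 h. The fit was % viability against log concentration, with 4 technical repeats and 3 independent experiments. NSCLC lines were grown in RPMI/10% FBS; SAEC in BEGM.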

[13] = target: Fatty acid synthase (Homo sapiens) (UniProt P49327); test: Inhibition of FASN in human NCI-H1703 cells expressing FASN assessed as disruption of AKT/FASN positive feedback loop by measuring decrease in FASN expression at 1 uM after 48 hrs by Western immunoblot based densitometric assay relative to control; type: cell-based; in short: as §2
[14] = tested on: PC-9; test: Induction of apoptosis in human PC9 cells harboring FASN expression and EGFR delE746-A750 mutant assessed as increase in late apoptotic cells at 5 uM after 72 hrs by Annexin-V FITC/PI staining-based flow cytometry; type: functional, cell-based
[15] = target: Fatty acid synthase (Homo sapiens) (UniProt P49327); test: Inhibition of FASN in human PC9 cells harboring FASN expression and EGFR delE746-A750 mutant assessed as disruption of AKT/FASN positive feedback loop by measuring decrease in FASN expression at 1 uM after 48 hrs by Western immunoblot based densitometric assay relative to control; type: cell-based; in short: as §2
[16] = target: Fatty acid synthase (Homo sapiens) (UniProt P49327); test: Inhibition of FASN in human PC9 cells harboring FASN expression and EGFR delE746-A750 mutant assessed as disruption of AKT/FASN positive feedback loop by measuring decrease in FASN expression at 5 uM after 48 hrs by Western immunoblot based densitometric assay relative to control; type: cell-based; in short: as §2
[17] = Selectivity index, ratio of IC50 for human SAE cells lacking FASN expression to IC50 for human NCI-H1299 cells expressing FASN expression; in short: as §5
[18] = target: Fatty acid synthase (Homo sapiens) (UniProt P49327); test: Inhibition of FASN in human NCI-H1703 cells expressing FASN assessed as disruption of AKT/FASN positive feedback loop by measuring decrease in FASN expression at 5 uM after 48 hrs by Western immunoblot based densitometric assay relative to control; type: cell-based; in short: as §2
[19] = target: Fatty acid synthase (Homo sapiens) (UniProt P49327); test: Inhibition of FASN in human PC9 cells harboring FASN expression and EGFR delE746-A750 mutant assessed as disruption of AKT/FASN positive feedback loop by measuring reduction in AKT expression at 5 uM after 48 hrs by Western immunoblot based densitometric assay relative to control; type: cell-based; in short: as §2

Row | Ratio [2] | IC50 [5] [µM] | Ratio [6] | Ratio [7] | Ratio [9] | Ratio [10] | Ratio [11] | Ratio [13] | Ratio [15] | Ratio [16] | Ratio [18] | Ratio [19] | Structure (SMILES) | inhibition [1] | IC50 [3] [µM] | Activity [4] | inhibition [8] | Ratio IC50 [12] | Activity [14] | Ratio IC50 [17]
1 | 0.34 | 2.5 | 6 to 15 | 0.13 | 0.74 | 0.01 | 0.001 | 0.11 to 0.24 | 0.92 | 0.49 | 0.04 | 0.18 | O=C(Oc1ccc(/C=C/c2ccc(OC(=O)c3cc(O)c(O)c(O)c3)cc2)cc1)c1cc(O)c(O)c(O)c1 | inactive | 5 | Active | inactive | 2 | Active | 1.5
2 | 0.52 | 12.7 | 15 | 0.12 | 1.64 | 0.11 | 0.04 | 0.38 to 0.39 | 0.86 | 0.65 | 0.08 | 0.12 | O=C(Oc1ccc(/C=C/c2cccc(OC(=O)c3cc(O)c(O)c(O)c3)c2)cc1)c1cc(O)c(O)c(O)c1 | inactive | 6.8 | Active | inactive | 0.5 | Active | 2.2

— ChEMBL document CHEMBL4406830, “Galloyl esters of trans-stilbenes are inhibitors of FASN with anticancer activity on non-small cell lung cancer cells” (Eur J Med Chem, 2019)
